The text below walks through data of ChEMBL document CHEMBL4196017, “Design, synthesis and identification of silicon-containing HCV NS5A inhibitors with pan-genotype activity” (Eur J Med Chem, 2018).

The nature of data set [1]: Protein binding in dog plasma at 10 uM after 6 hrs by UPLC-MS/MS based equilibrium dialysis method. Type of data set: ADME, cell-free, Canis lupus familiaris. Particulars: read-out: PPB (converted). A digest of the protocol:
(§1)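 Equilibrium dialysis: plasma (pH 7.4) preincubated 15 min at 37 °C, spiked with compound at 1 or 10 µM (0.5% DMSO final); dialysed against 100 mM phosphate buffer pH 7.4, 6 h at 37 °C, 100 rpm; donor and receiver samples analysed by UPLC-MS/MS.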
Background: Equilibrium dialysis compares concentrations on both sides of a semipermeable membrane.

A short description of data set [2]: Efflux ratio of apparent permeability in human Caco2 cells after 90 mins by UPLC-MS/MS analysis. Type of data set: ADME, cell-based. The conditions noted are these: Caco-2. A digest of the protocol:
(§2)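 Caco-2 cells on Transwell inserts grown 21-23 days to TEER ≥200 Ω cm²; rinsed with warm HBSS, preincubated 30 min at 37 °C in 2% BSA with or without inhibitor; compound in 2% BSA added apical or basolateral, 90 min at 37 °C; receiver sampled, UPLC-MS/MS; duplicate; Papp calculated.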

Data set [3] is described as follows: Protein binding in mouse plasma at 10 uM after 6 hrs by UPLC-MS/MS based equilibrium dialysis method. The conditions noted are these: read-out: PPB (converted). Type of data set: ADME, cell-free. A digest of the protocol: as §1
Data set [4] can be described thus: Apparent permeability from apical to basolateral side in human Caco2 cells after 90 mins by UPLC-MS/MS analysis. Type of data set: ADME, cell-based. Particulars: Caco-2; call rule not given here. The procedure, abridged: as §2
The nature of data set [5]: Protein binding in mouse plasma at 1 uM after 6 hrs by UPLC-MS/MS based equilibrium dialysis method. Type of data set: ADME, cell-free. The conditions noted are these: read-out: PPB (converted). The procedure, abridged: as §1
A short description of data set [6]: Apparent permeability from basolateral to apical side in human Caco2 cells after 90 mins by UPLC-MS/MS analysis. The format is ADME, cell-based. Particulars: Caco-2. The procedure, abridged: as §2
A general note: Passage across Caco-2 layers is used to estimate intestinal permeability.

A further data set deals with T1, Cytochrome P450 2B6 (Homo sapiens, UniProt P20813).
T1 sequence (P20813 whole entry): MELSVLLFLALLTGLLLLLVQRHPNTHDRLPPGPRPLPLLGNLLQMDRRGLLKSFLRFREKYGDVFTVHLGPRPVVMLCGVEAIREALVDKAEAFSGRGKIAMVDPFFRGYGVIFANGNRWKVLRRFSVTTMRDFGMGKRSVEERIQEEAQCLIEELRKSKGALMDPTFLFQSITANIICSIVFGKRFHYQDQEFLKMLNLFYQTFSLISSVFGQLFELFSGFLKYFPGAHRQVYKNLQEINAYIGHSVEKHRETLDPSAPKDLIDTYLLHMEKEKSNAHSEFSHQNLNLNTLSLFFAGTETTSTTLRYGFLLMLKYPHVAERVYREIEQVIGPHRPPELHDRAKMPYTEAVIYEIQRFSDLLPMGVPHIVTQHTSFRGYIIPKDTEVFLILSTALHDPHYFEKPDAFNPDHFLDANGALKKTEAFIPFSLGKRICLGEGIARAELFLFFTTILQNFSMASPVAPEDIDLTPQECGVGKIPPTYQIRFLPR
Briefly: Inhibition of CYP2B6 in human liver microsomes at 1 to 10 uM using bupropion hydrochloride as substrate preincubated for 5 mins followed by NADPH addition measured after 30 mins by UPLC-MS/MS analysis relative to control. Type of data set: ADME. Particulars: 0.5 h.

Data set [7] in a line: Cytotoxicity against HUVEC assessed as growth inhibition at 50 uM relative to control. The format is cell-based. Particulars: human, read-out: GI. The procedure, abridged: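 HUVEC from healthy donors exposed to compound at 50 µM; percent inhibition reported as mean of n = 3.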
A short description of data set [8]: Protein binding in rat plasma at 1 uM after 6 hrs by UPLC-MS/MS based equilibrium dialysis method. The conditions noted are these: read-out: PPB (converted). The format is ADME, cell-free. The procedure, abridged:
as §1

Data set [9] concerns the target T2, Cytochrome P450 3A4 (Homo sapiens, UniProt P08684). Nature of the data set: Inhibition of CYP3A4 in human liver microsomes at 1 to 10 uM using midazolam as substrate preincubated for 5 mins followed by NADPH addition measured after 30 mins by UPLC-MS/MS analysis relative to control. Type of data set: ADME. The conditions noted are these: 0.5 h. A general note: Liver microsomes are vesicles of endoplasmic reticulum, rich in cytochrome P450 enzymes.

Data set [10] can be described thus: Protein binding in human plasma at 10 uM after 6 hrs by UPLC-MS/MS based equilibrium dialysis method. The format is ADME, cell-free. Particulars: read-out: PPB (converted). The procedure, abridged:
as §1

Data set [11] can be described thus: Cmax in beagle dog at 2 mg/kg, po administered as single dose by UPLC-MS/MS analysis. Type of data set: ADME, organism-based, Canis lupus familiaris. Further details: dose 2 mg/kg, route oral. Particulars: in vivo.
A short description of data set [12]: Ratio of drug uptake in Sprague-Dawley rat liver to plasma at 10 mg/kg, ig administered as single dose measured after 2 hrs by UPLC-MS/MS analysis. The format is ADME, organism-based. Particulars: po.
The nature of data set [13]: Half life in mouse at 10 mg/kg, ig administered as single dose by UPLC-MS/MS analysis. The format is ADME, organism-based. Particulars: in vivo, po. A digest of the protocol:
(§3)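 Adult male mice (12 h light-dark, 22 °C, 55% humidity) fasted 12 h with free water, then given a single 10 mg/kg intragastric dose; plasma concentrations by UPLC-MS/MS; PK parameters calculated by software.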

Data set [14] is described as follows: Half life in beagle dog at 2 mg/kg, po administered as single dose by UPLC-MS/MS analysis. Particulars: in vivo. Type of data set: ADME, organism-based, Canis lupus familiaris.
Data set [15] is described as follows: Protein binding in human plasma at 1 uM after 6 hrs by UPLC-MS/MS based equilibrium dialysis method. Particulars: read-out: PPB (converted). The format is ADME, cell-free. A digest of the protocol:
as §1

Data set [16] is described as follows: Protein binding in dog plasma at 1 uM after 6 hrs by UPLC-MS/MS based equilibrium dialysis method. The format is ADME, cell-free, Canis lupus familiaris. Particulars: read-out: PPB (converted). A digest of the protocol:
as §1

Data set [17] in a line: Metabolic stability in mouse liver microsomes assessed as parent compound remaining at 0.2 uM preincubated for 5 mins followed by NADPH addition measured up to 60 mins by UPLC-MS/MS analysis. The format is ADME, microsome. The conditions noted are these: read-out: Stability. The procedure, abridged: (§4)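 Pooled mouse, rat or human liver microsomes 0.2 mg/mL with 1 mM NADPH, 5 mM MgCl2, 100 mM potassium phosphate pH 7.4 and 0.2 µM compound; 5-min preincubation at 37 °C, NADPH start, sampled at 5, 15, 30, 60 min; ice-cold acetonitrile stop; UPLC-MS/MS; percent parent remaining at 60 min.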

A further data set concerns the target hERG (KCNH2) (Homo sapiens, UniProt Q12809). Nature of the data set: Inhibition of human ERG assessed as reduction in peak tail current at 3 uM at holding potential of -80 mV by patch clamp method relative to control. The procedure, abridged: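 Whole-cell patch clamp, room temperature; hold -80 mV, 2 s +50 mV depolarization then 3 s -50 mV repolarization every 30 s; peak tail current referenced to initial 50 ms step to -50 mV; 3 min vehicle stabilization, then test solution until stable (<5% over ~5 sweeps) or 6 min max; mean ± SD, n = 3.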

In data set [18] the target is T2, Cytochrome P450 3A4. Briefly: Inhibition of CYP3A4 in human liver microsomes at 1 to 10 uM using nifedipine as substrate preincubated for 5 mins followed by NADPH addition measured after 30 mins by UPLC-MS/MS analysis relative to control. Type of data set: ADME. The conditions noted are these: 0.5 h.
Data set [19] can be described thus: AUC (0 to t) in mouse at 10 mg/kg, ig administered as single dose by UPLC-MS/MS analysis. The format is ADME, organism-based. Particulars: in vivo, po. A digest of the protocol:
as §3

Data set [20] can be described thus: Metabolic stability in rat liver microsomes assessed as parent compound remaining at 0.2 uM preincubated for 5 mins followed by NADPH addition measured up to 60 mins by UPLC-MS/MS analysis. The conditions noted are these: read-out: Stability. Type of data set: ADME, microsome. The procedure, abridged:
as §4

A short description of data set [21]: Cmax in mouse at 10 mg/kg, ig administered as single dose by UPLC-MS/MS analysis. The format is ADME, organism-based. Further details: dose 10 mg/kg, route intragastric. Particulars: in vivo, po. The procedure, abridged: as §3
A short description of data set [22]: Tmax in beagle dog at 2 mg/kg, po administered as single dose by UPLC-MS/MS analysis. The format is ADME, organism-based, Canis lupus familiaris. The conditions noted are these: in vivo.

What is called efflux ratio is a quotient of directional permeabilities that is used to spot active efflux. A word on the Papp A→B: it is the apparent permeability from the apical to the basolateral side of a cell layer. What is called Papp B→A is how fast a substance crosses the layer from the basolateral side. Broadly, the Cmax is the highest concentration seen after dosing. One may read the Kp as the ratio of the level in a tissue or fluid to that in plasma or blood. By half-life is commonly meant how long it takes for the measured level to halve. Read a high half-life as slow decline. One may read the AUC(0-t) as exposure summed from dosing to a finite time, without extrapolation to infinity. A word on the Tmax: it is the time from dosing to the highest level.

T2 sequence (P08684 whole entry): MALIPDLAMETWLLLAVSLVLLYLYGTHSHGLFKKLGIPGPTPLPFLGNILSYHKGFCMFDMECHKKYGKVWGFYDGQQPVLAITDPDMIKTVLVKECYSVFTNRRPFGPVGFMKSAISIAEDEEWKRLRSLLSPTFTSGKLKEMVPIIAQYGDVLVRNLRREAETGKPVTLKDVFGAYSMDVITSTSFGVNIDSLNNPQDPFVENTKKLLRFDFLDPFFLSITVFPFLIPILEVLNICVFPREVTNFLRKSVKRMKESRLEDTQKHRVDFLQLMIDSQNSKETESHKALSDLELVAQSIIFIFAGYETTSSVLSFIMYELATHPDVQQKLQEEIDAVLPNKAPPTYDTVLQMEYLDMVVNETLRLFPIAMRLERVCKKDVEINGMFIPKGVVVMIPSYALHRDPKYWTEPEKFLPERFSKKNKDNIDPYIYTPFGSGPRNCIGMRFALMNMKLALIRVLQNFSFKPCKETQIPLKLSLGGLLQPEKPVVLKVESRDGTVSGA
Chain of hERG (KCNH2) (Q12809 whole entry): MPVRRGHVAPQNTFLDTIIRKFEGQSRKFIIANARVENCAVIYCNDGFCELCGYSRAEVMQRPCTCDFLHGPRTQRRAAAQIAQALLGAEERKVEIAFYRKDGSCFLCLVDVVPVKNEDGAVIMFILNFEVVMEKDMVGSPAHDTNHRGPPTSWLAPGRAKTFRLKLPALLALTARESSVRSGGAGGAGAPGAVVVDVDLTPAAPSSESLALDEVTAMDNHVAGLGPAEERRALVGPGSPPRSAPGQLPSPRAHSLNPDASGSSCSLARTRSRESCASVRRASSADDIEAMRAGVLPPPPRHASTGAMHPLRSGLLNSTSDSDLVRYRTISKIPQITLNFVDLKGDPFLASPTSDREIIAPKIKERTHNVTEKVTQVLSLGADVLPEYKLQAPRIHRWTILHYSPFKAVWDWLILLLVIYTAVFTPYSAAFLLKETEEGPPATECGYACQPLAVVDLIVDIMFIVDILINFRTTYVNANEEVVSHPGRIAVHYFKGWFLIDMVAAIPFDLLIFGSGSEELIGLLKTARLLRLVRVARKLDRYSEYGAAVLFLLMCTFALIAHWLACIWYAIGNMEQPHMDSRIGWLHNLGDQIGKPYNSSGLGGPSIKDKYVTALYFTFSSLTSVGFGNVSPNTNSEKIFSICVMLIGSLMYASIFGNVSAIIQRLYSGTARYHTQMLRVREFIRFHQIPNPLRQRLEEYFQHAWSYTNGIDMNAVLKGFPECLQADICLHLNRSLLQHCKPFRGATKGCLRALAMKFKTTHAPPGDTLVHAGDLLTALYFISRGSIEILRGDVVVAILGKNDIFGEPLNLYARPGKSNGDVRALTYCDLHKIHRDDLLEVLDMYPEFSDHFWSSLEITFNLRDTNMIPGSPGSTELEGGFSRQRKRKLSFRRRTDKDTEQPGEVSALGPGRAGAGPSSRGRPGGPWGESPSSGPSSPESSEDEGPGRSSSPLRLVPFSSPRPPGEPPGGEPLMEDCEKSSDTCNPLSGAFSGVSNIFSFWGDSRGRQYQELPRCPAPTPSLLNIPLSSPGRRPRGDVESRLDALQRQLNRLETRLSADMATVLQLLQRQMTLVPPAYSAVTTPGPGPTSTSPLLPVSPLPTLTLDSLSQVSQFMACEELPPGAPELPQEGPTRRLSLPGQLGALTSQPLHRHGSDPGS

For the compound `CC[Si](CC)(CC)c1ccc(N2[C@H](c3ccc(NC(=O)[C@@H]4CCCN4C(=O)[C@@H](NC(=O)OC)C(C)C)cc3)CC[C@H]2c2ccc(NC(=O)[C@@H]3CCCN3C(=O)[C@@H](NC(=O)OC)C(C)C)cc2)cc1`, the fraction unbound at 6 h, 10 µM in data set [1] was 6e-05; in data set [3] it was 0.00011; in data set [10], 8e-05. For the same compound, the efflux ratio at 1.5 h in [2] is 0.8. The Papp A→B at 1.5 h in [4] turned out to be 0.07 ×10⁻⁶ cm/s. For the same compound, the fraction unbound at 6 h, 1 µM was 8e-05 in [5], 9e-05 in data set [8], 8e-05 in [15] and 4e-05 in data set [16]. For the same compound, the Papp B→A at 1.5 h in [6] came out at 0.05 ×10⁻⁶ cm/s. Besides, the “inhibition (INH)” value at Cytochrome P450 2B6, at Cytochrome P450 3A4 [9] and against Cytochrome P450 3A4 [18] was “Not Active” throughout. In addition, the inhibition at 50 µM in data set [7] was determined as 16.6%. For the same compound, the Cmax was 29.2 ng/mL in data set [11] and 198 ng/mL in data set [21]. In addition, the concentration ratio (Kp) at 2 h in data set [12] was 28.1. Further, the half-life is 22.5 h in [13] and 12.7 h in data set [14]. Besides, the remaining at 1 h, 0.2 µM in data set [17] turned out to be 92.7%; in data set [20], 98%. The inhibition at 3 µM at hERG (KCNH2) amounted to 6.9%. This compound had an AUC(0-t) in data set [19] of 3040 ng·h/mL. Besides, the Tmax in data set [22] stood at 10.5 h.

For `COC(=O)N[C@H](C(=O)N1CCC[C@H]1C(=O)Nc1ccc([C@@H]2CC[C@@H](c3ccc(NC(=O)[C@@H]4CCCN4C(=O)[C@@H](NC(=O)OC)C(C)C)cc3)N2c2ccc(C(C)(C)C)cc2)cc1)C(C)C` [OMBITASVIR], the fraction unbound at 6 h, 10 µM was 1e-05 in data set [1], 1e-05 in data set [3] and 4e-05 in data set [10]. In data set [2], the efflux ratio at 1.5 h is 6.7. Besides, in [4], the Papp A→B at 1.5 h came to 0.08 ×10⁻⁶ cm/s. For the same compound, the fraction unbound at 6 h, 1 µM in data set [5] was 4e-05; in data set [8] it was 2e-05; in data set [15], 3e-05; in data set [16] it was 2e-05. For the same compound, the Papp B→A at 1.5 h in data set [6] was 0.54 ×10⁻⁶ cm/s. In addition, the “inhibition (INH)” value on Cytochrome P450 2B6, at Cytochrome P450 3A4 [9] and against Cytochrome P450 3A4 [18] was “Not Active” in each case. Besides, the inhibition at 50 µM in [7] came out at 11.8%. The maximum concentration (Cmax) in [11] was found to be 15.7 ng/mL; in [21], 583 ng/mL. Moreover, the Kp at 2 h in data set [12] is 24.6. Besides, the half-life was 7.7 h in [13] and 11.1 h in data set [14]. Also, the results for the remaining at 1 h, 0.2 µM in data set [17] and in [20] were 88.7% and 101%, respectively. In addition, the inhibition at 3 µM on hERG (KCNH2) stood at 1.1%. In data set [19], this compound displayed an AUC(0-t) of 6480 ng·h/mL. Moreover, the Tmax in data set [22] was found to be 8.3 h.
